Data taken from ChEMBL document CHEMBL1144472, “Pyrogallol-based molecules as potent inhibitors of the antiapoptotic Bcl-2 proteins” (J Med Chem, 2007).
Activity calls are given as the source filed them. The rule behind the calls is not given here.

Tests used:
[1] = biological target: T1, Apoptosis regulator Bcl-2 (Homo sapiens, UniProt P10415); assay: Displacement of FAM-Bid BH3 peptide from human recombinant Bcl2 by FP-based binding assay
How it was run: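 Competitive fluorescence-polarization binding assay with recombinant human Bcl-2 and a fluorescently tagged Bid BH3 peptide as tracer. Ki values were derived from the competitive binding curves.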

[2] = system: MDA-MB-231; assay: Induction of cell death in human MDA-MB-231 cells after 96 hrs by trypan blue exclusion assay; type: functional, cell-based
How it was run: (§1)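 MDA-MB-231 breast cancer cells were exposed to the inhibitor for 96 hours across a dose series that included 10, 100 and 1000 nM. Viability was scored by trypan blue exclusion.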

[3] = biological target: T1, Apoptosis regulator Bcl-2; assay: Displacement of biotinylated Bim BH3 peptide from recombinant His-tagged Bcl2 by ELISA assay
[4] = biological target: T2, Induced myeloid leukemia cell differentiation protein Mcl-1 (Homo sapiens, UniProt Q07820); assay: Displacement of FAM-Bid BH3 peptide from human Mcl1 by FP-based binding assay
[5] = biological target: T2, Induced myeloid leukemia cell differentiation protein Mcl-1; assay: Displacement of biotinylated Bim BH3 peptide from recombinant His-tagged Mcl1 by ELISA assay
[6] = system: MDA-MB-231; assay: Induction of cell death in human MDA-MB-231 cells at 10 nM after 96 hrs by trypan blue exclusion assay; type: functional, cell-based; how it was run: as §1

T1 sequence (P10415 whole entry): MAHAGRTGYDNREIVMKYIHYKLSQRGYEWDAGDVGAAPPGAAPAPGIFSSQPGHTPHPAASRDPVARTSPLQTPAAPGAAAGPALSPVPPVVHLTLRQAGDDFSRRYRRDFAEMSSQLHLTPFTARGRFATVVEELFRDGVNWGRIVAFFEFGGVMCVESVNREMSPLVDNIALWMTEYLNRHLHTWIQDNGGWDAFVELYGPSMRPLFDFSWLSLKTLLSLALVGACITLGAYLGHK
T2 sequence (Q07820 whole entry): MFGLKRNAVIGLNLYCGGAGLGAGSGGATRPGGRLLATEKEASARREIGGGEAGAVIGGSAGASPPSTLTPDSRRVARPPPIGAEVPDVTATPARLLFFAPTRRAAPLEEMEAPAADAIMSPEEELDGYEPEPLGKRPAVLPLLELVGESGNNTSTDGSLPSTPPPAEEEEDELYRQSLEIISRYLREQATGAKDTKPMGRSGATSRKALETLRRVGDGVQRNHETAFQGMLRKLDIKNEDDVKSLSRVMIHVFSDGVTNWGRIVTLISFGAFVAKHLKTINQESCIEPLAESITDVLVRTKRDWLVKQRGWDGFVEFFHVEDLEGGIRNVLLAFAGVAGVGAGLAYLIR

SMILES	Ki [1] [nM]	IC50 [3] [nM]	Ki [4] [nM]	IC50 [5] [nM]	Activity [2]	Activity [6]
CC(C)c1cc(C(=O)Nc2ccccc2)c(O)c(O)c1O	31900				Dose-dependent effect	
CC(C)c1cc(C(=O)N2CCc3ccc(S(=O)(=O)NCCc4ccccc4)cc3C2)c(O)c(O)c1O	590	6600			Dose-dependent effect	
CN(C)CC[C@H](CSc1ccccc1)Nc1ccc(S(=O)(=O)NC(=O)c2ccc(N3CCN(Cc4ccccc4-c4ccc(Cl)cc4)CC3)cc2)cc1[N+](=O)[O-]					Dose-dependent effect	

More lines, in order of falling Ki [1], values ahead:

Ki [1] [nM]	IC50 [3] [nM]	Ki [4] [nM]	IC50 [5] [nM]	SMILES	Activity [2]	Activity [6]
3100	38200			CC(C)c1cc(C(=O)N2CCc3ccccc3C2)c(O)c(O)c1O	Dose-dependent effect	
110	330	150	39	CN(CCCc1ccccc1)S(=O)(=O)c1cc(C(=O)N2CCc3ccc(S(=O)(=O)NCCc4ccccc4)cc3C2)c(O)c(O)c1O	Dose-dependent effect	Active
